Results taken from ChEMBL document CHEMBL1641444, “Synthesis and evaluation of 6-[1-(2-[(18)F]fluoro-3-pyridyl)-5-methyl-1H-1,2,3-triazol-4-yl]quinoline for positron emission tomography imaging of the metabotropic glutamate receptor type 1 in brain” (Bioorg Med Chem, 2011).

Tests used:
[1] = test system: Heart; assay: Biodistribution in heart of Sprague-Dawley rat at 17 MBq, iv after 15 mins by dissection method; format: ADME, organism-based; conditions: in vivo, 0.25 h
Method in brief: (§1)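 The [18F]ligand was given to rats as a saline solution (average 17 MBq, about 0.11 nmol) via the tail vein. Three rats per time point were killed by cervical dislocation at 5, 15 and 30 min. Dissected tissues were gamma-counted with decay correction, and results are expressed as % injected dose per gram of wet tissue.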

[2] = test system: Spleen; assay: Biodistribution in spleen of Sprague-Dawley rat at 17 MBq, iv after 5 mins by dissection method; format: ADME, organism-based; conditions: in vivo
Method in brief: (§2)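 [¹⁸F]7a in saline (average 17 MBq/200 µL, 0.11 nmol) was given by tail vein. Rats were killed by cervical dislocation at 5, 15 or 30 min, with three rats per time point. Tissue radioactivity was measured by gamma counting, decay-corrected and expressed as %ID per gram of wet tissue.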

[3] = Ratio of drug uptake in Sprague-Dawley rat striatum to medulla at 17 MBq, iv after 10 to 15 mins by small-animal PET; conditions: in vivo
[4] = Biodistribution in pons-medulla of Sprague-Dawley rat at 17 MBq, iv after 30 mins by dissection method; format: ADME, organism-based; conditions: in vivo, 0.5 h; method in brief: as §2
[5] = test system: Thalamus; assay: Biodistribution in thalamus of Sprague-Dawley rat at 17 MBq, iv after 30 mins by dissection method; format: ADME, organism-based; conditions: in vivo, 0.5 h; method in brief: as §2
[6] = test system: Lung; assay: Biodistribution in lung of Sprague-Dawley rat at 17 MBq, iv after 15 mins by dissection method; format: ADME, organism-based; conditions: in vivo, 0.25 h; method in brief: as §2
[7] = Ratio of drug uptake in Sprague-Dawley rat thalamus to medulla at 17 MBq, iv after 10 to 15 mins by small-animal PET; conditions: in vivo
[8] = test system: Pancreas; assay: Biodistribution in pancreas of Sprague-Dawley rat at 17 MBq, iv after 5 mins by dissection method; format: ADME, organism-based; conditions: in vivo; method in brief: as §2
[9] = Biodistribution in olfactory bulb of Sprague-Dawley rat at 17 MBq, iv after 5 mins by dissection method; format: ADME, organism-based; conditions: in vivo; method in brief: as §2
[10] = test system: Liver; assay: Biodistribution in liver of Sprague-Dawley rat at 17 MBq, iv after 5 mins by dissection method; format: ADME, organism-based; conditions: in vivo; method in brief: as §2
[11] = Biodistribution in olfactory bulb of Sprague-Dawley rat at 17 MBq, iv after 30 mins by dissection method; format: ADME, organism-based; conditions: in vivo, 0.5 h; method in brief: as §2
[12] = test system: Striatum; assay: Biodistribution in striatum of Sprague-Dawley rat at 17 MBq, iv after 15 mins by dissection method; format: ADME, organism-based; conditions: in vivo, 0.25 h; method in brief: as §2
[13] = test system: Blood; assay: Biodistribution in blood of Sprague-Dawley rat at 17 MBq, iv after 5 mins by dissection method; format: ADME, organism-based; conditions: in vivo; method in brief: as §1
[14] = test system: Cerebral cortex; assay: Biodistribution in cerebral cortex of Sprague-Dawley rat at 17 MBq, iv after 15 mins by dissection method; format: ADME, organism-based; conditions: in vivo, 0.25 h; method in brief: as §1
[15] = test system: Spleen; assay: Biodistribution in spleen of Sprague-Dawley rat at 17 MBq, iv after 30 mins by dissection method; format: ADME, organism-based; conditions: in vivo, 0.5 h; method in brief: as §2
[16] = test system: Heart; assay: Biodistribution in heart of Sprague-Dawley rat at 17 MBq, iv after 30 mins by dissection method; format: ADME, organism-based; conditions: in vivo, 0.5 h; method in brief: as §1
[17] = Metabolic stability in plasma of ddy mouse assessed as reduction of parent compound level at 3.7 MBq, iv after 5 mins by HPLC analysis; set-up: scale not given: the % may be the effect or the level left
[18] = test system: Thalamus; assay: Biodistribution in thalamus of Sprague-Dawley rat at 17 MBq, iv after 15 mins by dissection method; format: ADME, organism-based; conditions: in vivo, 0.25 h; method in brief: as §2
[19] = test system: Hippocampus; assay: Biodistribution in hippocampus of Sprague-Dawley rat at 17 MBq, iv after 30 mins by dissection method; format: ADME, organism-based; conditions: in vivo, 0.5 h; method in brief: as §1
[20] = Octanol-sodium phosphate buffer partition coefficient, log D of the compound at pH 7.4; format: physicochemical
Method in brief: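 [¹⁸F]7a (radiochemical purity 100%, about 150,000 cpm) was mixed with n-octanol (3.0 g) and 0.1 M sodium phosphate buffer pH 7.40 (3.0 g). The mix was vortexed for 3 min at room temperature, then centrifuged at 3500 rpm for 5 min. Assays were run in triplicate.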

[21] = test system: Cerebellum; assay: Biodistribution in cerebellum of Sprague-Dawley rat at 17 MBq, iv after 5 mins by dissection method; format: ADME, organism-based; conditions: in vivo; method in brief: as §1
[22] = Biodistribution in pons-medulla of Sprague-Dawley rat at 17 MBq, iv after 5 mins by dissection method; format: ADME, organism-based; conditions: in vivo; method in brief: as §2
[23] = test system: Hippocampus; assay: Biodistribution in hippocampus of Sprague-Dawley rat at 17 MBq, iv after 15 mins by dissection method; format: ADME, organism-based; conditions: in vivo, 0.25 h; method in brief: as §1
[24] = test system: Kidney; assay: Biodistribution in kidney of Sprague-Dawley rat at 17 MBq, iv after 5 mins by dissection method; format: ADME, organism-based; conditions: in vivo; method in brief: as §1
[25] = test system: Pancreas; assay: Biodistribution in pancreas of Sprague-Dawley rat at 17 MBq, iv after 15 mins by dissection method; format: ADME, organism-based; conditions: in vivo, 0.25 h; method in brief: as §2
[26] = test system: Cerebellum; assay: Biodistribution in cerebellum of Sprague-Dawley rat at 17 MBq, iv after 30 mins by dissection method; format: ADME, organism-based; conditions: in vivo, 0.5 h; method in brief: as §1
[27] = test system: Striatum; assay: Biodistribution in striatum of Sprague-Dawley rat at 17 MBq, iv after 30 mins by dissection method; format: ADME, organism-based; conditions: in vivo, 0.5 h; method in brief: as §2
[28] = Ratio of drug uptake in Sprague-Dawley rat cerebellum to medulla at 17 MBq, iv after 10 to 15 mins by small-animal PET; conditions: in vivo
[29] = Biodistribution in small intestine of Sprague-Dawley rat at 17 MBq, iv after 5 mins by dissection method; format: ADME, organism-based; conditions: in vivo; method in brief: as §2
[30] = test system: Cerebellum (Mus musculus); assay: Metabolic stability in cerebellum of mouse assessed as reduction of parent compound level at 3.7 MBq, iv after 30 mins by HPLC analysis; set-up: scale not given: the % may be the effect or the level left; conditions: in vivo, 0.5 h
[31] = test system: Lung; assay: Biodistribution in lung of Sprague-Dawley rat at 17 MBq, iv after 30 mins by dissection method; format: ADME, organism-based; conditions: in vivo, 0.5 h; method in brief: as §2
[32] = test system: Heart; assay: Biodistribution in heart of Sprague-Dawley rat at 17 MBq, iv after 5 mins by dissection method; format: ADME, organism-based; conditions: in vivo; method in brief: as §1
[33] = test system: Lung; assay: Biodistribution in lung of Sprague-Dawley rat at 17 MBq, iv after 5 mins by dissection method; format: ADME, organism-based; conditions: in vivo; method in brief: as §2
[34] = test system: Pancreas; assay: Biodistribution in pancreas of Sprague-Dawley rat at 17 MBq, iv after 30 mins by dissection method; format: ADME, organism-based; conditions: in vivo, 0.5 h; method in brief: as §2
[35] = Ratio of drug uptake in Sprague-Dawley rat cerebral cortex to medulla at 17 MBq, iv after 10 to 15 mins by small-animal PET; conditions: in vivo
[36] = test system: Cerebral cortex; assay: Biodistribution in cerebral cortex of Sprague-Dawley rat at 17 MBq, iv after 30 mins by dissection method; format: ADME, organism-based; conditions: in vivo, 0.5 h; method in brief: as §1
[37] = test system: Thalamus; assay: Biodistribution in thalamus of Sprague-Dawley rat at 17 MBq, iv after 5 mins by dissection method; format: ADME, organism-based; conditions: in vivo; method in brief: as §2
[38] = Metabolic stability in plasma of ddy mouse assessed as reduction of parent compound level at 3.7 MBq, iv after 30 mins by HPLC analysis; set-up: scale not given: the % may be the effect or the level left; conditions: 0.5 h
[39] = Fraction unbound in Sprague-Dawley rat plasma after 15 mins by ultra-filtration method; format: ADME; conditions: 0.25 h
Method in brief: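 Plasma protein binding was measured by ultrafiltration. Blood was spun at 3900 rpm for 5 min at 4 °C to obtain plasma. 40 µL of plasma was centrifuged in a filter unit at 2000 rpm for 15 min at 25 °C, and a saline control was run the same way. Free fraction was taken as ultrafiltrate/plasma radioactivity, corrected for a stick factor.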

**Q.** With Cc1c(-c2ccc3ncccc3c2)nnn1-c1cccnc1[18F] as the compound, how does the Drug uptake [1] read?
**A.** 0.24 % ID/g

**Q.** And the Drug uptake [2]?
**A.** 0.43 % ID/g

**Q.** And the Ratio [3]?
**A.** 1.55

**Q.** What about the Drug uptake [4] of the same compound?
**A.** 0.13 % ID/g

**Q.** What about the Drug uptake [5] of the same compound?
**A.** 0.1 % ID/g

**Q.** And the Drug uptake [6]?
**A.** 0.31 % ID/g

**Q.** And the Ratio [7]?
**A.** 1.91

**Q.** What about the Drug uptake [8] of the same compound?
**A.** 0.75 % ID/g

**Q.** What about the Drug uptake [9] of the same compound?
**A.** 0.52 % ID/g

**Q.** What about the Drug uptake [10] of the same compound?
**A.** 2.3 % ID/g

**Q.** What about the Drug uptake [11] of the same compound?
**A.** 0.1 % ID/g

**Q.** What about the Drug uptake [12] of the same compound?
**A.** 0.23 % ID/g

**Q.** What about the Drug uptake [13] of the same compound?
**A.** 0.38 % ID/g

**Q.** What about the Drug uptake [14] of the same compound?
**A.** 0.2 % ID/g

**Q.** And the Drug uptake [15]?
**A.** 0.16 % ID/g

**Q.** And the Drug uptake [16]?
**A.** 0.16 % ID/g

**Q.** What about the Stability [17] of the same compound?
**A.** 57%

**Q.** What about the Drug uptake [18] of the same compound?
**A.** 0.29 % ID/g

**Q.** And the Drug uptake [19]?
**A.** 0.09 % ID/g

**Q.** And the logD [20]?
**A.** 2.53

**Q.** And the Drug uptake [21]?
**A.** 1.21 % ID/g

**Q.** And the Drug uptake [22]?
**A.** 0.47 % ID/g

**Q.** What about the Drug uptake [23] of the same compound?
**A.** 0.22 % ID/g

**Q.** And the Drug uptake [24]?
**A.** 0.76 % ID/g

**Q.** And the Drug uptake [25]?
**A.** 0.34 % ID/g

**Q.** What about the Drug uptake [26] of the same compound?
**A.** 0.2 % ID/g

**Q.** What about the Drug uptake [27] of the same compound?
**A.** 0.11 % ID/g

**Q.** And the Ratio [28]?
**A.** 3.73

**Q.** What about the Drug uptake [29] of the same compound?
**A.** 3.06 % ID/g

**Q.** And the Stability [30]?
**A.** 67%

**Q.** What about the Drug uptake [31] of the same compound?
**A.** 0.17 % ID/g

**Q.** And the Drug uptake [32]?
**A.** 0.47 % ID/g

**Q.** What about the Drug uptake [33] of the same compound?
**A.** 0.5 % ID/g

**Q.** And the Drug uptake [34]?
**A.** 0.21 % ID/g

**Q.** And the Ratio [35]?
**A.** 1.31

**Q.** And the Drug uptake [36]?
**A.** 0.09 % ID/g

**Q.** And the Drug uptake [37]?
**A.** 0.73 % ID/g

**Q.** What about the Stability [38] of the same compound?
**A.** 4%

**Q.** What about the Activity [39] of the same compound?
**A.** 8.5%
